Reference: article PMC6986167 (Pharmacogenomics and Personalized Medicine, 2020)
Several values for one entry are separate records, joined by “and”; a condition that tells them apart may be missing. Equal values may be shown once. Read-outs that look alike come from different tables or passages of the source. Each block holds one compound with its values, some of them ahead of it.

Legend:
[1] = Minimal equilibrium rivaroxaban concentration in blood plasma by HPLC-MS; assay type: in vivo, patients
Outline: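 Plasma thawed at room temperature, protein-precipitated with methanol plus 0.1% hydrogen chloride 9:1, vortexed, left 10 min, spun 9000 RCF 10 min. C18 column at 40°C, isocratic ammonium acetate/formic acid, water:acetonitrile 70:30. Validated 5–1000 ng/mL. Genotypes by real-time PCR on EDTA blood.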

[2] = data from the centers; cited from earlier work
[3] = AF patients, p = 0.02, cited from earlier work
[4] = tested on: platelets (ADP-activated, P2Y12 Reactivity Units)
[5] = carriership of low function allelic variants, patients on clopidogrel; cited from earlier work

Rivaroxaban concentration, M ([1]; ABCB1 3435 C>T CT+TT, N=73): 80.6 | Rivaroxaban concentration, M ([1]; ABCB1 rs4148738 CC, N=19): 78.8 | Rivaroxaban concentration, M ([1]; ABCB1 rs4148738 CT+TT, N=84): 78.9 | Rivaroxaban concentration, M ([1]; CYP2C19*2 GA+AA, N=31): 86.2 | Rivaroxaban concentration, M ([1]; CYP2C19*2 GG, N=72): 75.7 | Rivaroxaban concentration, M ([1]; CYP3A5*3 AG+AA, N=19): 69.7 | Rivaroxaban concentration, M ([1]; CYP3A5*3 GG, N=84): 81.6 | rivaroxaban concentration ([1]; patients with HAS-BLED 3–9): 92.3 ± 64.9 | rivaroxaban concentration ([1]; patients with HAS-BLED <3): 67.2 ± 47.4
Compound: O=C(NC[C@H]1CN(c2ccc(N3CCOCC3=O)cc2)C(=O)O1)c1ccc(Cl)s1 [Rivaroxaban]
average level of plasma concentration of rivaroxaban [2]: 40 ng/mL | patients beyond the therapeutic range [2]: ~40% | variation of plasma concentration of rivaroxaban [2]: 15 fold | equilibrium rivaroxaban concentration ([3]; first value of bleeding comparison): 48±30 | equilibrium rivaroxaban concentration ([3]; second value of bleeding comparison): 34 ± 26

Compound: COC(=O)[C@H](c1ccccc1Cl)N1CCc2sccc2C1 [clopidogrel]
Platelet reactivity units (PRU), M ([4]; ABCB1 3435 C>T CC, N=30): 136.8 PRU | Platelet inhibition rate (%), M ([4]; ABCB1 3435 C>T CC, N=30, ACS+AF patients on clopidogrel and rivaroxaban): 29.8% | Platelet inhibition rate (%), M ([4]; ABCB1 3435 C>T CT+TT, N=73): 30.9% | Platelet reactivity units (PRU), M ([4]; ABCB1 3435 C>T CT+TT, N=73): 135.5 PRU | Platelet reactivity units (PRU), M ([4]; ABCB1 rs4148738 CC (non-carriers of T), N=19): 113.3 ± 57.1 PRU and 113.3 PRU | Platelet inhibition rate (%), M ([4]; ABCB1 rs4148738 CC, N=19): 34.5% | Platelet reactivity units (PRU), M ([4]; ABCB1 rs4148738 CT+TT (T carriers), N=84): 141.0 ± 62.3 PRU and 141.0 PRU | Platelet inhibition rate (%), M ([4]; ABCB1 rs4148738 CT+TT, N=84): 29.7% | Platelet inhibition rate (%), M ([4]; CYP2C19*2 GA+AA, N=31): 28.6% | Platelet reactivity units (PRU), M ([4]; CYP2C19*2 GA+AA, N=31): 145.2 PRU | Platelet inhibition rate (%), M ([4]; CYP2C19*2 GG, N=72): 31.4% | Platelet reactivity units (PRU), M ([4]; CYP2C19*2 GG, N=72): 131.9 PRU | Platelet inhibition rate (%), M ([4]; CYP3A5*3 AG+AA, N=19): 30.4% | Platelet reactivity units (PRU), M ([4]; CYP3A5*3 AG+AA, N=19): 139.8 PRU | Platelet inhibition rate (%), M ([4]; CYP3A5*3 GG, N=84): 30.6% | Platelet reactivity units (PRU), M ([4]; CYP3A5*3 GG, N=84): 135.0 PRU | platelet inhibition level ([4]; patients with in-hospital death): 63.3% | platelet inhibition level ([4]; patients without in-hospital death): 29.6% | increase of risk of major adverse cardiovascular events (MACE) [5]: 1.5 fold | increase of risk of stent thrombosis [5]: 2.8 fold
